Results: ChEMBL document CHEMBL2176927 (J Med Chem, 2012)
Calls of active or inactive are those of the source. The rule behind the calls is not given here.

How the values were obtained:
[1] = Volume of distribution at steady state in mouse at 1 mg/kg, iv; type: ADME, organism-based; set-up: dose 1 mg/kg, route intravenous; conditions: in vivo, read-out: Vdss
[2] = target: Cytochrome P450 2C19 (Homo sapiens, UniProt P33261); test: Inhibition of CYP2C19-mediated mephenytoin metabolism; type: ADME; conditions: recombinant enzyme
Sequence of Cytochrome P450 2C19 (P33261 whole entry): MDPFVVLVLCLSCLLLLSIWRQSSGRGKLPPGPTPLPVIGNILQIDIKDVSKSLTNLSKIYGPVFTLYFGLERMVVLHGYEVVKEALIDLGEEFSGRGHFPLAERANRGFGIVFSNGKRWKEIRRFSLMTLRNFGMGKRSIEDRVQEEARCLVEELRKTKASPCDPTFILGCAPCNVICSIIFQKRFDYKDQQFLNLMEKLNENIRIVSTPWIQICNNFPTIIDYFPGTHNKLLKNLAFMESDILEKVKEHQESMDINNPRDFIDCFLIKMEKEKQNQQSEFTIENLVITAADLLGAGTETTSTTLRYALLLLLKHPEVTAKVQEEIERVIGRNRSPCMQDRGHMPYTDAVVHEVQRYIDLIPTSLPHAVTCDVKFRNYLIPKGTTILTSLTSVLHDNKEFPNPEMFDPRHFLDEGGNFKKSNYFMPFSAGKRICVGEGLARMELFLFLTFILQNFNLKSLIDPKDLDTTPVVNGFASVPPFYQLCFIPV

[3] = target: Cytochrome P450 3A4 (Homo sapiens, UniProt P08684); test: Inhibition of CYP3A4-mediated midazolam and testosterone metabolism; type: ADME; conditions: recombinant enzyme
Sequence of Cytochrome P450 3A4 (P08684 whole entry): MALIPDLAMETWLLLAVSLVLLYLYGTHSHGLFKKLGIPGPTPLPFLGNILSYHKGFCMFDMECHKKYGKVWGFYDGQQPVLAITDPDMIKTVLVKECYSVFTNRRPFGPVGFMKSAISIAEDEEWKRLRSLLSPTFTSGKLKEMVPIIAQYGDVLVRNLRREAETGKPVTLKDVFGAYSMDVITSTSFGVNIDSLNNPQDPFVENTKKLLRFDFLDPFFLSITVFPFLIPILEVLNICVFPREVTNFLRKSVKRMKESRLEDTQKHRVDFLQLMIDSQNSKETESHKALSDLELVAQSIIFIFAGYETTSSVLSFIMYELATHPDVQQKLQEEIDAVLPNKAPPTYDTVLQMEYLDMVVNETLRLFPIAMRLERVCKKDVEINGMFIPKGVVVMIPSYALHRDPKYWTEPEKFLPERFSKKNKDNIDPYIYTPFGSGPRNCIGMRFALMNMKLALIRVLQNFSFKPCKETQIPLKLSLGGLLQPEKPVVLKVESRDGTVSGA

[4] = Clearance in rat liver microsomes; type: ADME, Microsome
In short: (§1)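 Hepatic clearance (Clhep) predicted from incubation with human, rat or mouse liver microsomes.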

[5] = AUC in mouse at 5 mg/kg, po; type: ADME, organism-based; set-up: dose 5 mg/kg, route oral; conditions: plasma
[6] = Clearance in mouse liver microsomes; type: ADME, Microsome; in short: as §1
[7] = target: Phosphatidylinositol 4,5-bisphosphate 3-kinase catalytic subunit alpha isoform (Homo sapiens) (UniProt P42336); test: Inhibition of PI3Kalpha at 1 uM
Sequence of Phosphatidylinositol 4,5-bisphosphate 3-kinase catalytic subunit alpha isoform (Homo sapiens) (P42336 whole entry, canonical isoform): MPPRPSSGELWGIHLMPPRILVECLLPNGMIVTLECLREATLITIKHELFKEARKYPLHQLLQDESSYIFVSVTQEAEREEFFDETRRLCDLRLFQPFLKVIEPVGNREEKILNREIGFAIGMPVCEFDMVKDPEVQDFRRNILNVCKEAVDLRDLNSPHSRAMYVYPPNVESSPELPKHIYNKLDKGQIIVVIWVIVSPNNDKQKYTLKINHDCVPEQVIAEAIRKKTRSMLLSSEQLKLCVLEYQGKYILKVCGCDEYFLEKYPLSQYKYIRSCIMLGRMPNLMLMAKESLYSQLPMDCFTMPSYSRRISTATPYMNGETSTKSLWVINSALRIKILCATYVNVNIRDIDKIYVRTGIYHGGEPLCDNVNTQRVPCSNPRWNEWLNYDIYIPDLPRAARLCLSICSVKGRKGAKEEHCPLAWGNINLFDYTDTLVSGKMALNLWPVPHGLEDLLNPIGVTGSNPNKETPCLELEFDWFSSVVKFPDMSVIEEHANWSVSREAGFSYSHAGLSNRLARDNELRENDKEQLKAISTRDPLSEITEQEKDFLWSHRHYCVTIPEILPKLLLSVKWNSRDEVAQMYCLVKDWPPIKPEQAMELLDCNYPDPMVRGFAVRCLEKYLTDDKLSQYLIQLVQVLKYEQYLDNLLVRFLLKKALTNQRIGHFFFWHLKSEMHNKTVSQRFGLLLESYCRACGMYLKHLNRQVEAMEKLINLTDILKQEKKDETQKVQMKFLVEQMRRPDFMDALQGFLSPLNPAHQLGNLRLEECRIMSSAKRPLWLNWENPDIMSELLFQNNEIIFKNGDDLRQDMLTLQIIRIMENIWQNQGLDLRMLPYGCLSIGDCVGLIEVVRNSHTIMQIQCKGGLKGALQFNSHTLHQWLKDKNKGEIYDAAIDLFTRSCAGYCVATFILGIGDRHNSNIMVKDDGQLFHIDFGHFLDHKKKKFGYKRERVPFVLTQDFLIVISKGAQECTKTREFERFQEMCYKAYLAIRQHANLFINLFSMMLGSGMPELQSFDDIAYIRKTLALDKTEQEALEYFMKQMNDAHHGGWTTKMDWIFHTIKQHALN
In short: (§2)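 Kinase selectivity panel of 250 kinases. Test compound at 1 µM; percent inhibition recorded for each kinase.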

[8] = tested on: Mus musculus; test: Inhibition of mTORC2 in human PC3 cells xenografted mouse assessed as reduction of phosphorylated Akt level at 12.5 to 100 mg/kg, po after 6 hrs; type: functional, organism-based; conditions: PC-3
In short: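 NCI-PC3 s.c. xenografts in female NCR.nude mice grown to about 500 mm3, then randomized (n = 4). Oral suspension in 0.5% methylcellulose/0.2% Tween 80. Tumors were lysed, normalized by BCA assay, and loaded at 20 µg/well. pAkt Ser473 and total Akt were measured in duplex on Meso Scale electrochemiluminescence in duplicate per mouse, relative to time-matched vehicle mean.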

[9] = tested on: PC-3; test: Cytotoxicity against human pTEN deficient PC3 after 3 days; type: functional, cell-based; conditions: PC-3, 72 h
[10] = tested on: Mus musculus; test: Inhibition of mTORC1 in human PC3 cells xenografted mouse assessed as reduction of phosphorylated p70S6K level at 12.5 to 100 mg/kg, po after 6 hrs; type: functional, organism-based; conditions: PC-3
[11] = target: Cytochrome P450 2D6 (Homo sapiens, UniProt P10635); test: Inhibition of CYP2D6-mediated dextromethorphan metabolism; type: ADME; conditions: recombinant enzyme
Sequence of Cytochrome P450 2D6 (P10635 whole entry, canonical isoform): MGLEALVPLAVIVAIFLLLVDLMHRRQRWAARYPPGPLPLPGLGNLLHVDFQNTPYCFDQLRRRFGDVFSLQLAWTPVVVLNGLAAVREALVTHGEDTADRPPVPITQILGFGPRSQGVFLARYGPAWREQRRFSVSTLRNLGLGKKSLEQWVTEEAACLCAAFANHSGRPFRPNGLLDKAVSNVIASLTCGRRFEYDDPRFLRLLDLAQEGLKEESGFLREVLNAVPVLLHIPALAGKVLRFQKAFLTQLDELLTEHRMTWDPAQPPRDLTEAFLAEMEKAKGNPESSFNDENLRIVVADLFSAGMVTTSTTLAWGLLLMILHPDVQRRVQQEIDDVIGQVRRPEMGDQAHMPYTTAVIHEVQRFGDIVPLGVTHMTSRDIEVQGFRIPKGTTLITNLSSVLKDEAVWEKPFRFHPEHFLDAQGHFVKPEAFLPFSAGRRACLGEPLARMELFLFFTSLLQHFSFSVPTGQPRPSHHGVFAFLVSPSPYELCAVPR

[12] = target: Phosphatidylinositol 4,5-bisphosphate 3-kinase catalytic subunit gamma isoform (Homo sapiens) (UniProt P48736); test: Inhibition of PI3Kgamma at 1 uM; in short: as §2
Sequence of Phosphatidylinositol 4,5-bisphosphate 3-kinase catalytic subunit gamma isoform (Homo sapiens) (P48736 whole entry, looked up, canonical isoform): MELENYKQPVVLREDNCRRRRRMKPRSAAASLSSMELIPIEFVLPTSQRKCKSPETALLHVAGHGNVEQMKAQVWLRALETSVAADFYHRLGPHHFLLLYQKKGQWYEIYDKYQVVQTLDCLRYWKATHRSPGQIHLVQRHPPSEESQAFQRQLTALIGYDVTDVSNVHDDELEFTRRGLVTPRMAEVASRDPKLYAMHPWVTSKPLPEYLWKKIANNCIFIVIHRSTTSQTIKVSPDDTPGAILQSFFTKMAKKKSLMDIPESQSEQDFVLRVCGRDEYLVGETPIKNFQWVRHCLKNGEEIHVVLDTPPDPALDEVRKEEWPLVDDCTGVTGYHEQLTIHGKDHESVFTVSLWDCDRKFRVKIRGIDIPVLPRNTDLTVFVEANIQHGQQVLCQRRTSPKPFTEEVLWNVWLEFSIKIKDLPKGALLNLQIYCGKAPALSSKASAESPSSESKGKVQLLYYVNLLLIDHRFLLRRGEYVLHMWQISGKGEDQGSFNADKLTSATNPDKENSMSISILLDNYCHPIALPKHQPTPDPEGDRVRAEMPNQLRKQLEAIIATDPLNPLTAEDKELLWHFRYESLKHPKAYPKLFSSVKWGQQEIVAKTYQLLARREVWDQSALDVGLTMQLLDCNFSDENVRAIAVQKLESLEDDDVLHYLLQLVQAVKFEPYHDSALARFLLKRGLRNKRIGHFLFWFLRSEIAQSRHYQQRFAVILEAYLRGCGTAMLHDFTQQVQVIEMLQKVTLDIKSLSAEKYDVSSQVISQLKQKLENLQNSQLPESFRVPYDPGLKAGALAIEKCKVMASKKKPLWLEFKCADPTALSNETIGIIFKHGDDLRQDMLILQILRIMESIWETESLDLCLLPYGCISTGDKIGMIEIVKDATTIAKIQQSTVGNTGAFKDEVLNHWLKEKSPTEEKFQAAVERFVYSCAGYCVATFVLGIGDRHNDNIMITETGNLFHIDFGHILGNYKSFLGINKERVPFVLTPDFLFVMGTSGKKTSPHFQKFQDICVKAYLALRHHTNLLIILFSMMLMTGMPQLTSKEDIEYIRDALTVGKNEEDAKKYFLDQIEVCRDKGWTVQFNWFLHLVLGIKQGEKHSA

[13] = Oral bioavailability in mouse at 5 mg/kg; type: ADME, organism-based; conditions: in vivo
[14] = tested on: PC-3; test: Antitumor activity against human PC3 cells xenografted mouse assessed as tumor growth inhibition at 6.25 to 100 mg/kg, po qd for 14 days; type: functional, organism-based
In short: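 Female NCR.nude mice with subcutaneous NCI-PC3 flank tumours, dosed orally once daily (or twice daily at the same daily total) for 14 days from a mean tumour volume of 200 mm3; 5 mice/group. Caliper volume is (L x W x W)/2, measured twice weekly.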

[15] = target: T1, Phosphatidylinositol 4,5-bisphosphate 3-kinase catalytic subunit delta isoform (Homo sapiens) (UniProt O00329); test: Inhibition of PI3Kdelta at 1 uM; in short: as §2
T1 sequence (whole entry): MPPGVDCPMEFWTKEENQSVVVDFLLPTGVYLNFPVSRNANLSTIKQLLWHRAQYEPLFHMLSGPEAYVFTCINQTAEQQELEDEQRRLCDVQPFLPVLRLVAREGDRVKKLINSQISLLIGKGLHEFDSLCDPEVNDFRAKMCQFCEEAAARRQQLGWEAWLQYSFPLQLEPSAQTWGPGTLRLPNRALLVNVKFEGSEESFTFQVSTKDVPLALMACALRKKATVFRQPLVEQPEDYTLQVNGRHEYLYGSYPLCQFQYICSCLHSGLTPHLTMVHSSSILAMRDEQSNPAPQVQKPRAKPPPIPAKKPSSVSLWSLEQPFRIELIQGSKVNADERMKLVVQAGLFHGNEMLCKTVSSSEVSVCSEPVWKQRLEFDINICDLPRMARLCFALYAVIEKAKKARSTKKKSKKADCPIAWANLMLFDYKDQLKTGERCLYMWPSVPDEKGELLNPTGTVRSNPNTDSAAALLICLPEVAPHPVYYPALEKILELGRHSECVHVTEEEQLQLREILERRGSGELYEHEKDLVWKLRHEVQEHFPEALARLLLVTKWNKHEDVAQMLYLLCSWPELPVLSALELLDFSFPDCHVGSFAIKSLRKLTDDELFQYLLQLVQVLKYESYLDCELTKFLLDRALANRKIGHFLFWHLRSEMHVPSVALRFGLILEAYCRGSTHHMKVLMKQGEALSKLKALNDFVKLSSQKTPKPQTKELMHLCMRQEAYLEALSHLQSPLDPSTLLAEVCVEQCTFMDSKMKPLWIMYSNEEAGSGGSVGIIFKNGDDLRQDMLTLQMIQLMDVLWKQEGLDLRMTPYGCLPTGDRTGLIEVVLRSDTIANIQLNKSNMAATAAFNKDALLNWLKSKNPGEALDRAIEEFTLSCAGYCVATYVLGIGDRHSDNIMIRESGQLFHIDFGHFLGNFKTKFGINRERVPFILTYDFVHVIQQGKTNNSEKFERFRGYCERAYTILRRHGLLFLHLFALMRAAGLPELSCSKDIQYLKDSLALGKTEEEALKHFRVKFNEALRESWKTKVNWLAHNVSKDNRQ

[16] = Inhibition of mTORC2 in human pTEN deficient NCI-PC3 cells assessed as reduction of Akt phosphorylation at Ser473; type: cell-based
[17] = tested on: Mus musculus; test: Toxicity in human PC3 cells xenografted mouse assessed as reduction of body weight at 100 mg/kg, po qd for 14 days; type: organism-based, PC-3; set-up: dose 100 mg/kg, route oral; scale not given: the % may be the effect or the level left; conditions: in vivo, 336 h
In short: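 Female NCR.nude mice implanted s.c. in right hind flank with NCI-PC3 cells (5 × 10^6 in Hank's balanced salt solution). Dosing started QD at average tumor volume 200 mm3, 5 mice per group. Body weight recorded twice weekly; 10% body weight loss was the limit for tolerated doses, and mice were euthanized at 20% loss or tumor volume 2000 mm3.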

[18] = target: T2, Cytochrome P450 1A2 (Homo sapiens, UniProt P05177); test: Inhibition of CYP1A2-mediated phenacetin metabolism; type: ADME; conditions: recombinant enzyme
T2 sequence (P05177 whole entry): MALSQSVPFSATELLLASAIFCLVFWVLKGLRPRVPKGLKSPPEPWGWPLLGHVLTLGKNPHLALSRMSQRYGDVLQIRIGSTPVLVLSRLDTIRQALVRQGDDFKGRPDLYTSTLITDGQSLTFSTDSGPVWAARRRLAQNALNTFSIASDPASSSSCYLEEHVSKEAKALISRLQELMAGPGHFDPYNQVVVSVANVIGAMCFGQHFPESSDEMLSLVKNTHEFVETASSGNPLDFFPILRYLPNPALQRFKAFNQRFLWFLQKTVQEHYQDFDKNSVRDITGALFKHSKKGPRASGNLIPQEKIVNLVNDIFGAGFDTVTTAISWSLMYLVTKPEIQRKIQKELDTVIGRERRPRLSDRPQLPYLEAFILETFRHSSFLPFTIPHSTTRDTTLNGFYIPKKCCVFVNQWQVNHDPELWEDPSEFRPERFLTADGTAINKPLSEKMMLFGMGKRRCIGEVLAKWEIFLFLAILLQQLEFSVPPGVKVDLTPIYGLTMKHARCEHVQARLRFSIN

[19] = Plasma protein binding in mouse; type: ADME, cell-free; conditions: read-out: PPB (converted)
[20] = Clearance in human liver microsomes; type: ADME, Microsome; in short: as §1
[21] = Clearance in mouse at 1 mg/kg, iv; type: ADME, organism-based; set-up: dose 1 mg/kg, route intravenous; conditions: in vivo
[22] = Plasma protein binding in rat; type: ADME, cell-free; conditions: read-out: PPB (converted)
[23] = target: Cytochrome P450 2C9 (Homo sapiens, UniProt P11712); test: Inhibition of CYP2C9-mediated warfarin metabolism; type: ADME; conditions: recombinant enzyme
Sequence of Cytochrome P450 2C9 (P11712 whole entry): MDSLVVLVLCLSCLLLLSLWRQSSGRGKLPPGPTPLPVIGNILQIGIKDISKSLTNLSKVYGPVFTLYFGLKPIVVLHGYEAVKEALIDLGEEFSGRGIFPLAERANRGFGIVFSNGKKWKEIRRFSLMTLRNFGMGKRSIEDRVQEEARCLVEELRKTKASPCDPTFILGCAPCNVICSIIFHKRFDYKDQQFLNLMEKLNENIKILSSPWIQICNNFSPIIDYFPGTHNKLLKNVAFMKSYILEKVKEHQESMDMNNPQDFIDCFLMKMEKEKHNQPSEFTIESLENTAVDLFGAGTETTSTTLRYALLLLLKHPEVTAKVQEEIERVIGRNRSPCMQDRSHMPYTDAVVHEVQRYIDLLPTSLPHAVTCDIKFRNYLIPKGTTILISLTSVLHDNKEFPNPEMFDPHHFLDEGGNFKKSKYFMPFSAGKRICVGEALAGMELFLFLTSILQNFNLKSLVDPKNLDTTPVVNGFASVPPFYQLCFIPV

[24] = target: Serine/threonine-protein kinase mTOR (Homo sapiens, UniProt P42345); test: Inhibition of human recombinant mTOR by FRET assay
[25] = Half life in mouse at 1 mg/kg, iv; type: ADME, organism-based; set-up: dose 1 mg/kg, route intravenous; conditions: in vivo
[26] = Plasma protein binding in human; type: ADME, cell-free; conditions: read-out: PPB (converted)

Vd [1]: 1.1 L/kg
inhibition (INH) [2]: Not Active
inhibition (INH) [3]: Not Active
CLhep predicted [4]: 31 mL/min/kg
AUC [5]: 5.7 µM·h
CLhep predicted [6]: 40 mL/min/kg
inhibition [7]: 50%
inhibition (INH) [11]: Not Active
inhibition [12]: 50%
bioavailability [13]: 70%
inhibition [15]: 50%
IC50 [16]: 25 nM
inhibition (INH) [18]: Not Active
fraction unbound [19]: 0.01
CLhep predicted [20]: 13 mL/min/kg
clearance [21]: 22 mL/min/kg
fraction unbound [22]: 0.01
inhibition (INH) [23]: Not Active
Ki [24]: 5.5 nM
half-life [25]: 42 min
fraction unbound [26]: 0.02
SMILES: CCNC(=O)Nc1ccc(-c2nc3c(c(N4CCOCC4)n2)CCN(c2ncccn2)C3)cc1
inhibition [8]: Active
IC50 [9]: 290 nM
inhibition [10]: Active
TGI [14]: Active
Activity [17]: > 10%
